Runt-SMMHC FRET: Runt domain-CBFb-SMMHC interaction inhibition | actives 0.74% (n = 220,000) | Q01196+Q13951 | Cerulean-Runt/Venus-CBFb-SMMHC FRET ratio 530/480, 1 h | inhibition, % at 20 µM;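 active = mean inhibition across duplicate retests at 20 µM reaching about 50%, limit read from the data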;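 note: inhibitors lower the FRET ratio by blocking Runt binding to CBFb-SMMHC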
Target sequence (Q01196 whole entry, looked up, the tested form may be a part): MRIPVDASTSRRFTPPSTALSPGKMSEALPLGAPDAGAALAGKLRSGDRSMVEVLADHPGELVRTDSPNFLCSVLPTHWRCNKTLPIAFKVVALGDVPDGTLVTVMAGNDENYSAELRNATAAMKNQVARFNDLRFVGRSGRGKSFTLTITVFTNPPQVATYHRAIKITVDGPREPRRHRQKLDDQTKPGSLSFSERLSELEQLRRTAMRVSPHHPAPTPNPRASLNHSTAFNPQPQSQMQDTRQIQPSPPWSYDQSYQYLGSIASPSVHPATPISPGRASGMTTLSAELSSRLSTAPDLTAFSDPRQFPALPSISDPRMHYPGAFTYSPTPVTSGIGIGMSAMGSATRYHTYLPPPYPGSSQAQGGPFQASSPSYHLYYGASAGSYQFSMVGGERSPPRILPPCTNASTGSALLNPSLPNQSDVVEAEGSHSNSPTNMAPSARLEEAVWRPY
Target sequence (Q13951 whole entry, looked up, the tested form may be a part): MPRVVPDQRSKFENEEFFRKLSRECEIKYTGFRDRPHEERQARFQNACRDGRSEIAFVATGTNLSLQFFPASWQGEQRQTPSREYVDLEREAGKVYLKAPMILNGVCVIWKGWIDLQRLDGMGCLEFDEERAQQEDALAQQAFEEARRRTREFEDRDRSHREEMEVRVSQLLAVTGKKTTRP
RanGTP-Impb inh: disruptors of Ran-importin-beta complex formation – biochemical, FRET, CFP-Ran, YFP-importin-beta, homogeneous, primary screen | actives 1.1% (n = 300,000) | inhibition, % (no concentration beside the values) | cell-free CFP-Ran/YFP-importin-beta FRET ratio;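 active = more than half of the replicate wells show a fall in the fluorescence ratio signal beyond about 16%, limit read from the data, passing the limit was not always enough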
Runt-CBFb FRET: Runt domain-CBFb interaction inhibition; inhibition, % at 20 µM; actives 0.46% (n = 220,000); Q01196+Q13951; Cerulean-Runt/Venus-CBFb FRET ratio 530/480, 1 h;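 active = inhibition over about 50% at 20 µM in the single-dose screen, limit read from the data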
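Buffer or medium: Tris pH 7.5 buffer with BSA. Assay system: Cerulean-labeled Runt domain protein. Amount: each fluorescent fusion protein 100 nM. Read-out basis: loss of energy transfer signal. Incubation: 1 h compound exposure, room temperature. Probe or stimulus: Venus-CBFb binding partner, 100 nM. Detection: FRET, excitation 422 nm, emission at 530 and 480 nm.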
FAS-TE inh: blocks the thioesterase domain of human fatty acid synthase | actives 0.67% (n = 360,000) | recombinant FAS-TE, OMFH fluorogenic substrate, fluorescence endpoint | inhibition, % at 15 µM | P49327;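 active = compounds whose normalised, plate-corrected inhibition of enzyme fluorescence in the single-dose primary screen is 50% or more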
m-calpain inh: calpain II (pig) inhibition. actives 0.37% (n = 220,000). inhibition, % at 16 µM. purified calpain II, fluorogenic peptide substrate, 30 min;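 active = inhibition above about 50%, limit read from the data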
FAS-TE conf: confirmation of human fatty acid synthase thioesterase inhibitors | shares compounds with FAS-TE inh | recombinant FAS-TE, OMFH fluorogenic substrate, fluorescence | inhibition, % at 15 µM | actives 45% (n = 2,300);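 active = compounds inhibiting the enzyme by at least 50% at 15 µM in any one of the replicates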
A number is an active result. Only some compounds are listed: those with a hit (about 2.1% of all), similar ones and a draw of the others.

Results for O=C(NCCN1C(=O)S/C(=C\c2ccccc2F)C1=O)C1CCN(S(=O)(=O)c2cccs2)CC1 ?
Runt-SMMHC FRET: inactive; RanGTP-Impb inh: inactive; Runt-CBFb FRET: inactive; FAS-TE inh: 61.4; m-calpain inh: inactive; FAS-TE conf: inactive

What do the screens show for `CC(C)N1C(=O)S/C(=C\c2ccc(-c3ccc(Cl)c(C(=O)O)c3)o2)C1=O`?
RanGTP-Impb inh: 26; FAS-TE inh: 69; FAS-TE conf: 75

Results for COc1ccc2oc(=Nc3cc(F)ccc3F)c(C(N)=O)cc2c1 ?
Runt-SMMHC FRET: inactive; RanGTP-Impb inh: inactive; Runt-CBFb FRET: inactive; FAS-TE inh: inactive; m-calpain inh: inactive

What do the screens show for `COc1ccc2nc(NC(=O)c3ccc([N+](=O)[O-])o3)sc2c1`?
RanGTP-Impb inh: inactive; FAS-TE inh: 58; FAS-TE conf: 51

What do the screens show for `Cc1ccc2c(c1)[C@H]1[C@H](CO2)[C@H](c2ccccc2)[C@]2(C)C(=O)Nc3cc(F)c(F)cc3C(=O)N12`?
FAS-TE inh: 76; FAS-TE conf: inactive

Results for COc1cc([N+](=O)[O-])ccc1NC(=O)CN1CCN(C(=O)c2ccco2)CC1 ?
Runt-SMMHC FRET: inactive; RanGTP-Impb inh: inactive; Runt-CBFb FRET: inactive; FAS-TE inh: inactive; m-calpain inh: inactive

What do the screens show for `Cc1cccc(C2=NN(c3ccccc3)[C@@H](C(=O)N3CCOC3=O)[C@@H]2c2ccc(Cl)cc2)c1`?
FAS-TE inh: 56; FAS-TE conf: inactive

What do the screens show for `O=S(=O)(c1ccc(-c2csc(Nc3ccc(F)cc3)n2)cc1)N1CCCC1`?
Runt-SMMHC FRET: inactive; RanGTP-Impb inh: inactive; Runt-CBFb FRET: inactive; FAS-TE inh: 65; m-calpain inh: inactive; FAS-TE conf: 46

What do the screens show for `Cc1ccccc1-c1cccc([C@@H]2C[C@H]3[C@H](CON3C)CN2C(=O)CCc2ccccc2)c1`?
FAS-TE inh: inactive

How did Cc1cc(-c2nnc(CSc3nnc(NC(=O)c4ccc(C(C)(C)C)cc4)s3)o2)ccc1[N+](=O)[O-] do in these assays?
Runt-SMMHC FRET: inactive; RanGTP-Impb inh: inactive; Runt-CBFb FRET: inactive; FAS-TE inh: 75.1; m-calpain inh: inactive; FAS-TE conf: inactive

How did CC1Cc2cc(S(=O)(=O)N3CCN(C)CC3)ccc2N1C(=O)C1CC1 (stereo unspecified) do in these assays?
RanGTP-Impb inh: inactive; FAS-TE inh: inactive

How did COc1ccc(-n2c(SCc3ccc([N+](=O)[O-])cc3)nnc2-c2ccc(C)cc2)cc1 do in these assays?
Runt-SMMHC FRET: inactive; RanGTP-Impb inh: inactive; Runt-CBFb FRET: inactive; FAS-TE inh: 58.2; m-calpain inh: inactive; FAS-TE conf: inactive

What do the screens show for `O=C(NCc1n[nH]c(=S)n1-c1cccc(C(F)(F)F)c1)c1ccc(S(=O)(=O)N2CCCCC2)cc1`?
RanGTP-Impb inh: inactive; FAS-TE inh: inactive

How did Cc1ccc(C)c(C(=O)COC(=O)c2cc([N+](=O)[O-])ccc2NCCO)c1 do in these assays?
Runt-SMMHC FRET: inactive; RanGTP-Impb inh: inactive; Runt-CBFb FRET: inactive; FAS-TE inh: 62.3; m-calpain inh: inactive; FAS-TE conf: inactive

Results for CS(=O)(=O)N1CCCC(C(=O)Nc2cccc(F)c2)C1 (stereo unspecified) ?
RanGTP-Impb inh: inactive; FAS-TE inh: inactive

Results for O=C(Nc1nc(-c2ccccc2)cs1)C1COc2ccccc2O1 (stereo unspecified) ?
Runt-SMMHC FRET: inactive; RanGTP-Impb inh: inactive; Runt-CBFb FRET: inactive; FAS-TE inh: inactive; m-calpain inh: inactive

Results for Cc1ccc(NC(=O)CN(C)C(=O)COC(=O)[C@@H](NC(=O)c2ccccc2F)C(C)C)cc1 ?
FAS-TE inh: inactive

What do the screens show for `CC1CCN(CCCNC(=O)c2nn(C)c3c2CS(=O)(=O)c2ccccc2-3)CC1`?
RanGTP-Impb inh: inactive; FAS-TE inh: inactive

Results for C[C@@]12C(=O)Nc3cc(F)ccc3C(=O)N1[C@H]1c3ccccc3OC[C@@H]1[C@@H]2c1ccccc1 ?
FAS-TE inh: 69; FAS-TE conf: 48

What do the screens show for `O=C1c2ccc(-c3ccc(Cl)c(C(F)(F)F)c3)cc2S(=O)(=O)c2cccc(C(=O)N3CCN(c4ccc(Cl)cn4)CC3)c21`?
FAS-TE inh: 67; FAS-TE conf: inactive

How did Cc1ccc(CNC(=O)c2ccc(N3CCC4(CC3)CC(c3ccccc3)=NO4)c(NC(=O)c3ccco3)c2)cc1 do in these assays?
RanGTP-Impb inh: inactive; FAS-TE inh: 64; FAS-TE conf: inactive

How did O=C(Nc1cccc([N+](=O)[O-])c1)NC1CCCCCCC1 do in these assays?
FAS-TE inh: 53; FAS-TE conf: 63

Results for Cc1ccc(NC(=O)c2nc[nH]c2C(=O)NCCN(CCNC(=O)c2[nH]cnc2C(=O)Nc2ccc(C)cc2)CCNC(=O)c2[nH]cnc2C(=O)Nc2ccc(C)cc2)cc1 ?
FAS-TE inh: 54.0; FAS-TE conf: inactive

How did Cc1nn(C)cc1C(C(=O)NC1CCCCC1)N(C(=O)Cc1cccs1)c1ccc(F)cc1 (stereo unspecified) do in these assays?
Runt-SMMHC FRET: inactive; RanGTP-Impb inh: inactive; Runt-CBFb FRET: inactive; FAS-TE inh: inactive; m-calpain inh: inactive

How did CSc1ccccc1OCc1cc(C(=O)NCCn2ccnc2C)no1 do in these assays?
RanGTP-Impb inh: inactive; FAS-TE inh: inactive

What do the screens show for `O=C(NCCc1cccc(Cl)c1)c1ccc(Cl)c([N+](=O)[O-])c1`?
Runt-SMMHC FRET: inactive; RanGTP-Impb inh: inactive; Runt-CBFb FRET: inactive; FAS-TE inh: 72; m-calpain inh: inactive; FAS-TE conf: 50

How did COc1ccc(NC(=O)CCCc2nc3ccccc3c(=O)[nH]2)cc1Cl do in these assays?
FAS-TE inh: inactive

Results for CNC(=O)c1ccc(NC(=O)C2CCN(c3ncnc4sc(C)c(C)c34)CC2)cc1 ?
RanGTP-Impb inh: inactive; FAS-TE inh: inactive

Results for Cc1sc2ncnc(N3CCC(C(=O)Nc4sc5c(c4C(N)=O)CCC(C)C5)CC3)c2c1C (stereo unspecified) ?
FAS-TE inh: 66; FAS-TE conf: inactive

What do the screens show for `COc1ccccc1-n1c(=O)c(C#N)c(-c2ccc([N+](=O)[O-])cc2)c2cc(C(=O)c3ccccc3O)cnc21`?
Runt-SMMHC FRET: inactive; RanGTP-Impb inh: inactive; Runt-CBFb FRET: inactive; FAS-TE inh: 88.6; m-calpain inh: inactive; FAS-TE conf: inactive

Results for Cc1cccc(NC(=O)c2nc[nH]c2C(=O)NCCN(CCNC(=O)c2[nH]cnc2C(=O)Nc2cccc(C)c2)CCNC(=O)c2[nH]cnc2C(=O)Nc2cccc(C)c2)c1 ?
FAS-TE inh: 84.4; FAS-TE conf: inactive

Assay outcomes as filed in PubChem BioAssay.
